Assay results from different studies.
Protocols differ between the studies behind these lines.
Target: Serine/threonine-protein kinase RIO3 (RIOK3, Homo sapiens, UniProt O14730)
Residues used in one study (O14730 1-519): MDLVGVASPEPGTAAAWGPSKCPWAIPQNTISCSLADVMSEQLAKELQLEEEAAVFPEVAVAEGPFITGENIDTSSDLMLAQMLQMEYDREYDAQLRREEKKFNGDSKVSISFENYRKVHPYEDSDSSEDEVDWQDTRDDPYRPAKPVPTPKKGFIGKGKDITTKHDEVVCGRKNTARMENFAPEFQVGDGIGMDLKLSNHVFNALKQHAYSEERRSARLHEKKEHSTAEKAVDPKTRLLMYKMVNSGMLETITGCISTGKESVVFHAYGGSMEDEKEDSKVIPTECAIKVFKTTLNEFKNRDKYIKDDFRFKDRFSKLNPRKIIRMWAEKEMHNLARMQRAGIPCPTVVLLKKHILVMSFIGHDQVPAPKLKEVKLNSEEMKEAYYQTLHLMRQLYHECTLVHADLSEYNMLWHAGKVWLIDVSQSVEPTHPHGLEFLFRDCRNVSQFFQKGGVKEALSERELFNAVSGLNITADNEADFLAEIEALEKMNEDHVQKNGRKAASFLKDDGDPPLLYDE

| SMILES | observed | method | concentration | remaining binding |
| --- | --- | --- | --- | --- |
| N[C@@H]1CCN(c2nccc(-c3cnn4ncccc34)n2)C1 | binding |  | 1 µM | 100% |
| O=C(N1CCS(=O)(=O)CC1)N1C[C@H](c2ccc(OC(F)(F)F)cc2)C[C@H](c2nc(C3CC3)no2)C1 | cell-free assay | competition with immobilised ligand | 1 µM | 85% |
| Cc1cnn2ncc(-c3ccnc(N(C)C)n3)c2c1 | binding |  | 1 µM | 100% |
| COc1cnc(Nc2cccc(S(N)(=O)=O)c2)nc1N1CCN(c2ccccc2)CC1 | binding | competition with immobilised ligand | 1 µM | 91% |
| C[C@@H](c1ccc(-n2cnc3c(N)ncnc32)cc1)N1CCc2nn(C)c(Cc3ccccc3)c2C1=O | binding | competition with immobilised ligand | 0.1 µM | 76% |
| CNC(=O)c1ccc(Nc2ncc(C(F)(F)F)c(NCc3nccnc3N(C)S(C)(=O)=O)n2)cc1 | cell-free assay | competition with immobilised ligand | 0.1 µM | 55% |
| CN(CCCC(F)(F)F)c1nccc(-c2cnn3ncccc23)n1 | binding |  | 1 µM | 100% |
| CO[C@@H](C)c1c(Nc2ccc([C@H](N(C)C(=O)C3CCS(=O)(=O)CC3)C(F)(F)F)cc2)cnc2cc(Cl)nn12 | cell-free assay | competition with immobilised ligand | 1 µM | 82% |
| C=CC(=O)N1CCC(C(=O)NCC(=O)N2CCN(c3nc(-c4cnc(N)nc4C(F)F)nc(N4CCOCC4)n3)CC2)CC1 | binding | competition with immobilised ligand | 1 µM | 100% |
| C[C@H]1CCN(c2nccc(-c3cnn4ncccc34)n2)C1 | binding |  | 1 µM | 100% |
| O=C1NC(c2ccccn2)Sc2ccccc21 (stereo not shown) | cell-free assay | competition with immobilised ligand | 1 µM | 91% |
| O=C(NCCCN1CCOCC1)c1ccc(Nc2nccc(-c3cc4ccccc4s3)n2)cc1 | binding | competition with immobilised ligand | 1 µM | 1.7% |
| COc1ccc2c(O[C@@H]3C[C@H]4C(=O)N[C@]5(C(=O)O)CC5/C=C\CCCCC[C@H](NC(=O)OC5CCCC5)C(=O)N4C3)cc(-c3csc(NC(=O)C(C)C)n3)nc2c1C (stereo partly shown) | cell-free assay | competition with immobilised ligand | 1 µM | 100% |
| O=C(Nc1c[nH]nc1C(=O)NC1CCNCC1)c1cc(F)cc(F)c1 | binding | competition with immobilised ligand | 1 µM | 100% |
| CCCOc1ccc([C@@H]2[C@@H](C(=O)O)[C@H](c3ccc4c(c3)OCO4)CN2CC(=O)Nc2c(CC)cccc2CC)cc1 | cell-free assay | competition with immobilised ligand | 1 µM | 100% |
| COc1ccnn2ncc(-c3ccnc(N(C)C)n3)c12 | binding |  | 1 µM | 100% |
| O=C(c1ccc(Nc2nccc(-c3cc4ccccc4s3)n2)cc1)N1CCC(N2CCCC2)CC1 | binding | competition with immobilised ligand | 1 µM | 0.9% |
| CN(c1nccc(-c2cnn3ncccc23)n1)C1CC1 | binding |  | 1 µM | 100% |
| FC(F)(F)Oc1cccc(-c2cnc3ccc(-c4ccncc4)nn23)c1 | binding | competition with immobilised ligand | 5 µM | 16% |
| O=C(NCCCN1CCOCC1)c1ccc(Nc2ncc(Cl)c(-c3ccc(Cl)s3)n2)cc1 | binding | competition with immobilised ligand | 1 µM | 0.4% |
| CCS(=O)(=O)c1cc2cc(C[C@](O)(CC(C)(C)c3ccc(F)cc3C(N)=O)C(F)(F)F)[nH]c2cn1 | cell-free assay | competition with immobilised ligand | 1 µM | 91% |
| F[C@@H]1CCN(c2nccc(-c3cnn4ncccc34)n2)C1 | binding |  | 1 µM | 85% |
